Holding throughout (assay type): functional
Assay [1] concerns Candida albicans. Description: Antimicrobial activity against azole-resistant Candida albicans isolate CA10 assessed as growth at 8 ug/ml cotreated with 0.063 ug/ml calcineurin signaling inhibitor tacrolimus after 48 hrs by microdilution checkerboard technique relative to control. Further details: scale not given: the % may be the effect or the level left. A digest of the protocol: (§1)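 CA10 in RPMI 1640 with 2% dextrose and 0.165 M MOPS, pH 7.0. Checkerboard used twofold dilutions, with azole alone in row H and the drug-free growth control in well H1. Final inoculum was 2.5 × 10^3 CFU/ml, incubated 35°C for 48 h, with OD read at 492 nm. Growth % = background-subtracted well OD / drug-free well OD. Run in triplicate on different days.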
On the technique in general: Dilution methods test growth across graded concentrations, often in twofold steps.

The test system of assay [2] is Candida albicans. Description: Antimicrobial activity against azole-resistant Candida albicans isolate CA10 assessed as growth at 0.5 ug/ml co-treated with 0.031 ug/ml calcineurin signaling inhibitor tacrolimus after 48 hrs by microdilution checkboard technique relative to control. Further details: scale not given: the % may be the effect or the level left. In outline: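 Checkerboard microdilution in RPMI 1640 (pH 7.0, 2% dextrose, 0.165 M MOPS). Azole dilutions run along columns and FK506 along rows, at 4× final concentration. Final inoculum 2.5 × 10^3 CFU/ml from Sabouraud-subcultured cells. Incubated 35°C for 48 h; OD read at 492 nm. Background from microorganism-free plates subtracted. Growth % = well OD / drug-free well OD. Triplicate on different days, values averaged.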

The test system of assay [3] is Candida albicans. In words: Antimicrobial activity against azole-resistant Candida albicans isolate CA10 assessed as growth at 2 ug/ml cotreated with 0.008 ug/ml calcineurin signaling inhibitor Tacrolimus after 48 hrs by microdilution checkboard technique relative to control. Further details: scale not given: the % may be the effect or the level left. In outline:
(§2)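 Checkerboard microdilution in MOPS-buffered RPMI 1640 (pH 7.0, 2% dextrose). Final ranges: azole 0.125–128 μg/ml (FLC) or 0.008–8 μg/ml (ITR, VRC), tacrolimus 0.002–0.125 μg/ml; solvent 1% in single-drug wells. Inoculum 2.5 × 10^3 CFU/ml, 35°C, 48 h. Growth % = background-subtracted OD492 of each well / drug-free well. Triplicate on different days.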

Assay [4] concerns Candida albicans. In words: Antimicrobial activity against azole-resistant Candida albicans isolate CA10 assessed as growth at 4 ug/ml cotreated with 0.004 ug/ml calcineurin signaling inhibitor tacrolimus after 48 hrs by microdilution checkerboard technique relative to control. Further details: scale not given: the % may be the effect or the level left. A digest of the protocol:
as §1

Assay [5] concerns Candida albicans. In words: Antimicrobial activity against azole-resistant Candida albicans isolate CA10 assessed as growth at 0.5 ug/ml after 48 hrs by microdilution checkerboard technique relative to control. In outline: as §2
The test system of assay [6] is Candida albicans. In words: Antimicrobial activity against azole-resistant Candida albicans isolate CA15 after 48 hrs by broth microdilution method. The settings on record: isolate CA15, 48 h. In outline:
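CLSI M27-A2 broth microdilution was run in RPMI 1640 (pH 7.0, 2% dextrose, 0.165 M MOPS). Inoculum was 2.5 × 10^3 CFU/ml, incubated 35°C for 48 h without shaking. Plates were read visually (0–5 scale) and at OD 492 nm. MIC80 = lowest concentration giving an 80% absorbance decrease vs drug-free control. Triplicate.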

In assay [7] the test system is Candida albicans. In words: Antimicrobial activity against azole-resistant Candida albicans isolate CA10 assessed as growth at 64 ug/ml co-treated with 0.125 ug/ml calcineurin signaling inhibitor tacrolimus after 48 hrs by microdilution checkboard technique relative to control. Also on record: scale not given: the % may be the effect or the level left. A digest of the protocol: as §1

The test system of assay [8] is Candida albicans. Description: Antimicrobial activity against azole-resistant Candida albicans isolate CA10 assessed as growth at 128 ug/ml cotreated with 0.125 ug/ml calcineurin signaling inhibitor Tacrolimus after 48 hrs by microdilution checkboard technique relative to control. Further details: scale not given: the % may be the effect or the level left. In outline: as §2

Values after ≈ are worked out from the molar mass of the structure shown.

The term MIC denotes the smallest concentration in the dilution series that meets the test's criterion for growth inhibition. For the molecule `OC(Cn1cncn1)(Cn1cncn1)c1ccc(F)cc1F` [FLUCONAZOLE], the Activity was determined as 12% with Candida albicans [1]; 19% in the assay on Candida albicans [2]; 22% in the assay on Candida albicans [3]; 46% in the assay on Candida albicans [4]; 53% in the assay on Candida albicans [5]; 0% with Candida albicans [7]. Further, in the assay on Candida albicans [8], the Activity was determined as 0%. This molecule also yielded an MIC against Candida albicans [6] of 128 µg/mL (≈ 418 µM).
